“Also recorded” adds a separate entry of the source. Read-outs that look alike come from different tables or passages of the source.
Assays:
[1] = assay type: in vivo, human (healthy subjects); conditions: for Increase in T1/2: quizartinib coadministered with ketoconazole; for Tmax / AUC(0-inf) / AUC(0-t) / half-life / Cmax: human, plasma, oral; for AUC(0-inf): AUCinf; for AUC(0-inf) / AUC(0-t) / Cmax: geometric LS mean (SE); for AUC(0-t): AUClast; for half-life: Mean T1/2 (CV%); for Geometric mean CL/F (%CV): quizartinib
[2] = C-QTc model, phase 2 data; ref data on file, Daiichi Sankyo, Inc; cited from earlier work
[3] = Plasma concentrations of ketoconazole and fluconazole to confirm steady state; assay type: in vivo, human (healthy subjects); conditions: 200 mg twice daily
Procedure, shortened: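 Inhibitors were given orally for 8 days (moderate inhibitor: 200 mg twice daily) before the test compound. Blood was drawn before the morning dose on Days 6–8. On Day 8 it was also drawn at 2 and 12 h post-dose for the strong inhibitor, and at 3 and 12 h for the moderate inhibitor. Plasma levels were measured by validated LC–MS/MS and reported as mean ± standard deviation.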

[4] = Safety: adverse event evaluation; assay type: in vivo, human (healthy subjects)
Procedure, shortened: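 Healthy males and females aged 18–55 years were randomised 1:1:1 to strong inhibitor + test compound, moderate inhibitor + test compound, or test compound alone. A single oral 30 mg dose was given on Day 8. The safety population was everyone who received the test compound or ≥1 inhibitor dose. Assessments included physical exams, vital signs, 12‑lead ECG, haematology, chemistry and urinalysis. AEs were graded for severity, relation to study drugs and clinical significance through Day 29.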

[5] = ref data on file, Daiichi Sankyo, Inc; cited from earlier work
[6] = 12-lead electrocardiograms: QTcF interval by ICH E14 category; assay type: in vivo, human (healthy subjects); conditions: single 30-mg dose alone or with ketoconazole or fluconazole
[7] = AC886 in plasma, (Ketoconazole + Quizartinib)/(Quizartinib)
[8] = 30 mg, quizartinib in plasma, single 30-mg dose of quizartinib alone
[9] = 200 mg, quizartinib in plasma, single 30-mg dose with fluconazole 200 mg twice daily
[10] = 200 mg, quizartinib in plasma, single 30-mg dose with ketoconazole 200 mg twice daily
[11] = with fluconazole coadministration
[12] = with ketoconazole coadministration vs quizartinib alone

## CC(C)(CO)c1cc(NC(=O)Nc2ccc(-c3cn4c(n3)sc3cc(OCCN5CCOCC5)ccc34)cc2)no1 [AC886]
[1]; [7]
  AUCinf, ratio of geometric LS mean (90% CI): 85%
  AUClast, ratio of geometric LS mean (90% CI): 67%
  Cmax, ratio of geometric LS mean (90% CI): 40%
[1]; AC886 in plasma, single 30-mg dose of quizartinib alone
  Median Tmax (min, max): 5.1 h
[1]; AC886 in plasma, single 30-mg quizartinib dose with fluconazole
  Median Tmax (min, max): 5.0 h
[1]; AC886 in plasma, single 30-mg quizartinib dose with ketoconazole
  Median Tmax (min, max): 48.0 h
[1]; fluconazole + quizartinib arm
  Ratio of geometric LS means of Cmax of AC886 to Cmax of quizartinib: 0.12
[1]; ketoconazole + quizartinib arm
  Ratio of geometric LS means of Cmax of AC886 to Cmax of quizartinib: 0.04
[1]; quizartinib arm
  Ratio of geometric LS means of Cmax of AC886 to Cmax of quizartinib: 0.13
[1]
  Increase in T1/2: 96%
[2]
  Effect on QTcF, fold lower than quizartinib: 10 fold

## OC(Cn1cncn1)(Cn1cncn1)c1ccc(F)cc1F [fluconazole]
[3]; predose on Day 6
  Mean (± standard deviation) plasma concentration: 13.2 ± 4.1 µg/mL
[3]; predose on Day 7
  Mean (± standard deviation) plasma concentration: 13.8 ± 3.8 µg/mL
[3]; predose on Day 8
  Mean (± standard deviation) plasma concentration: 14.5 ± 3.7 µg/mL

## CC(=O)N1CCN(c2ccc(OCC3COC(Cn4ccnc4)(c4ccc(Cl)cc4Cl)O3)cc2)CC1 (stereo not drawn) [ketoconazole]
[3]; predose on Day 6
  Mean (± standard deviation) plasma concentration: 1.5 ± 0.8 µg/mL
[3]; predose on Day 7
  Mean (± standard deviation) plasma concentration: 1.4 ± 0.7 µg/mL
[3]; predose on Day 8
  Mean (± standard deviation) plasma concentration: 1.4 ± 0.8 µg/mL

## CC(C)(C)c1cc(NC(=O)Nc2ccc(-c3cn4c(n3)sc3cc(OCCN5CCOCC5)ccc34)cc2)no1 [quizartinib]
[4]; all treatment arms
  Serious adverse events: no serious adverse events or deaths occurred; also recorded: no serious AEs observed
[4]; fluconazole + quizartinib arm
  Subjects who experienced at least 1 AE: 14 (45.2%) subjects (%)
  Subjects with AEs considered possibly related to quizartinib: 1 subjects
[4]; ketoconazole + quizartinib arm
  Subjects with AEs considered possibly related to quizartinib: 1 subjects
[4]; overall
  Subjects who experienced quizartinib-related adverse events: 5.4%
[4]; overall (n = 93)
  Subjects with AEs considered possibly related to quizartinib: 5 (5.4%) subjects (%)
[4]; quizartinib + ketoconazole arm
  Subjects who experienced at least 1 AE: 9 (29.0%) subjects (%)
[4]; quizartinib arm
  Subjects who experienced at least 1 AE: 13 (41.9%) subjects (%)
  Subjects with AEs considered possibly related to quizartinib: 3 subjects
[1]; coadministration with moderate CYP3A inhibitor fluconazole
  Increase in quizartinib exposure: ≤ 20%
[1]; 30 mg
  Tmax: 4 h
[1]; [8]
  AUC(0-inf): 9630 ng·h/mL
  AUC(0-t): 9100 ng·h/mL
  half-life: 98 h
[1]; 200 mg
  Tmax: 4 h
[1]; [9]
  AUC(0-inf): 11500 ng·h/mL
  AUC(0-t): 10900 ng·h/mL
  Cmax: 116 ng/mL
  half-life: 112 h
[1]; [10]
  AUC(0-inf): 18700 ng·h/mL
  AUC(0-t): 17000 ng·h/mL
  Cmax: 121 ng/mL
  half-life: 145 h
[1]; ketoconazole coadministered with quizartinib
  Decrease in CL/F: 50%
[1]
  Increase in T1/2: 46%
[1]; quizartinib in plasma, single 30-mg dose with fluconazole 200 mg twice daily
  Median Tmax (min, max): 4.0 (2.0, 5.0) [n = 28] h
[1]; quizartinib in plasma, single 30-mg dose with ketoconazole 200 mg twice daily
  Mean T1/2 (CV%): 149 (23.0) [n = 28] h
[1]; single 30-mg dose of quizartinib alone
  Geometric mean CL/F (%CV): 2.75 (35.9) [n = 29] L/h
[1]; single 30-mg dose with fluconazole 200 mg twice daily
  Geometric mean CL/F (%CV): 2.29 (34.3) [n = 28] L/h
[1]; single 30-mg dose with ketoconazole 200 mg twice daily
  Geometric mean CL/F (%CV): 1.42 (26.1) [n = 28] L/h
[1]; [11]
  Change in CL/F: ~17%
  Change in mean T1/2: ~ 10%
  Increase in geometric LS mean AUCinf: 20%
  Increase in geometric LS mean AUClast: 20%
  Increase in geometric LS mean Cmax: 11%
[1]; [12]
  Increase in geometric LS mean AUCinf: 94%
  Increase in geometric LS mean AUClast: 86%
  Increase in geometric LS mean Cmax: 17%
[5]
  Median effective half-life: 73 h
[6]
  Vital signs and changes to QTcF, haematology or clinical chemistry: No significant abnormalities in vital signs or changes to QTcF

Source: article PMC6710528 (British Journal of Clinical Pharmacology, 2019)
